pIC50: −log10 of the molar value.
What was measured:
Type in all cases: functional, cell-based
HSC-3 = assay: Cytotoxic potency against human HSC-3 cell line expressed as inhibitory concentration
In short: (§1)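 Adherent cells grown in high-glucose DMEM with 10% FCS, harvested with trypsin/EDTA. Seeded at 3 × 10^5 cells/mL; drug at 5–150 µM added after 24 h, 37 °C. IC50 derived from 72 h exposure dose-response curves; only effects persisting 3 days after drug removal reported. Trypan blue counts plus MTT and Alamar blue viability readouts, triplicate.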

HeLa = assay: Cytotoxic potency against human HeLa cell line expressed as inhibitory concentration
In short: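 Monolayers in high-glucose DMEM with 10% FCS, harvested with an EDTA/PBS dissociation medium. Plated at 3 × 10^5 cells/mL, dosed 24 h later with 5–150 µM at 37 °C. IC50 from 72 h dose-response curves, irreversible effects only (3-day drug-free recovery). Measured by Trypan blue exclusion, MTT (570 nm) and Alamar blue (570/600 nm) assays, in triplicate.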

MOLT-3 = assay: Cytotoxic potency against human MOLT-3 cell line expressed as inhibitory concentration
In short: (§2)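 Suspension cultures in RPMI-1640 with 25 mM HEPES and 10% FCS, seeded at 3 × 10^5 cells/mL; drug (5–150 µM) added 24 h later, 37 °C. IC50 taken from dose-response curves after 72 h exposure, counting irreversible effects only (drug washed out, 3 further days). Read-out by Trypan blue exclusion, MTT (4 h, 570 nm) and Alamar blue (8 h, 570/600 nm); triplicate.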

THP-1 = assay: Cytotoxic potency against human THP-1 cell line expressed as inhibitory concentration; in short: as §2
L132 = assay: Cytotoxic potency against human L-132 cell line expressed as inhibitory concentration; in short: as §1

Row | Sequence | pIC50 (HSC-3) | pIC50 (HeLa) | pIC50 (MOLT-3) | pIC50 (THP-1) | pIC50 (L132)
1 | CARBOPLATIN | 5.52 | – | – | – | –
2 | CISPLATIN | 5.15 | 5.70 | 5.40 | 5.70 | 5.70

From ChEMBL document CHEMBL1148464, “Cytotoxic activity of metal complexes of biogenic polyamines: polynuclear platinum(II) chelates” (J Med Chem, 2004)
